The record followed here is ChEMBL document CHEMBL4330056, “Synthesis and Cytotoxic and Antiviral Profiling of Pyrrolo- and Furo-Fused 7-Deazapurine Ribonucleosides” (J Med Chem, 2018).

One series concerns MRC5. Put plainly: Antiproliferative activity against human MRC5 cells after 3 days by MTS assay. As to conditions: MRC5, 72 h.
The next series concerns HL-60. Kind of series: Antiproliferative activity against human HL60 cells after 72 hrs by XTT assay. It counts as functional, cell-based. As to conditions: HL-60, 72 h. For orientation: Tetrazolium assays rely on reduction of a dye to a coloured formazan, in cell work by metabolically active cells.
The next series relates to Human orthopneumovirus. Kind of series: Antiviral activity against Human respiratory syncytial virus A2 infected in Hep2 cells assessed as reduction in virus-induced cytopathic effect incubated for 4 days by CellTiter-Glo viability reagent based assay. It is filed as functional, organism-based. A general note: Cytopathic effects are the visible damage that an infection or toxin causes in cultured cells.

The subject of a further series is HepG2. Kind of series: Antiproliferative activity against human HepG2 cells after 72 hrs by XTT assay. It counts as functional, cell-based. As to conditions: HepG2, 72 h.
Series [1] is described as follows: Antiproliferative activity against human K562-TAX cells after 3 days by MTS assay. It is filed as functional, cell-based. As to conditions: 72 h.
A further series has as its system BJ. Kind of series: Antiproliferative activity against human BJ cells after 3 days by MTS assay. As to conditions: 72 h.
Series [2] deals with T1, Adenosine kinase (Homo sapiens, UniProt P55263). Kind of series: Substrate activity at recombinant human ADK assessed as compound phosphorylation at 50 uM after 20 mins in presence of [3H]-adenosine by UPLC. It counts as ADME.
T1 sequence (P55263 whole entry): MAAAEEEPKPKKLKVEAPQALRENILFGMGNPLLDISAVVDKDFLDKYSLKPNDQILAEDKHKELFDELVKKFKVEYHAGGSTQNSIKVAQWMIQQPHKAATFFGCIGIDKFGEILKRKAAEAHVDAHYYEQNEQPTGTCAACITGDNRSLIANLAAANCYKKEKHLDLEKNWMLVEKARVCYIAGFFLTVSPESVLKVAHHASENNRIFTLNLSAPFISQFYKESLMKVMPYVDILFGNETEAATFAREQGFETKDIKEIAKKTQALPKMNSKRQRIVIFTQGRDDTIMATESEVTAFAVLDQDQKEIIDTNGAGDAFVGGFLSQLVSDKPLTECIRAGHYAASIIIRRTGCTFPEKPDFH
The target of series [3] is T1, Adenosine kinase. Kind of series: Inhibition of recombinant human ADK using [3H]-adenosine as substrate after 20 mins by TLC scanner-based analysis relative to control. In a few lines: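 ADK inhibition: 50 μM adenosine substrate with 10 μM test compound and 97 ng enzyme, 20 min at 37 °C.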
For the next series, the system named is U2OS. Put plainly: Antiproliferative activity against human U2OS cells after 3 days by MTS assay. It counts as functional, cell-based. As to conditions: 72 h.
Series [4] has as its system Hepatitis C virus. Kind of series: Antiviral activity against Hepatitis C virus genotype 1b infected in human Huh-luc replicon cells after 3 days by luciferase assay. It counts as functional, organism-based, Hepacivirus hominis. As to conditions: subtype 1b, 72 h. On the technique in general: Replicon systems follow genome replication, usually without infectious particles.

For a further series, the system named is CCRF-CEM. Kind of series: Antiproliferative activity against human CCRF-CEM cells after 3 days by MTS assay. It is filed as functional, cell-based. As to conditions: 72 h.
Another series relates to Influenza A virus. Put plainly: Antiviral activity against Influenza A virus (A/Mexico/4108/2009(H1N1)) infected in MDCK cells assessed as inhibited virus-induced cytopathic effect incubated for 2 days by XTT assay. It counts as functional, organism-based.
A further series deals with dengue virus type 2. Kind of series: Antiviral activity against Dengue virus 2 Thailand/16681/84 infected in African green monkey Vero cells assessed as inhibition of virus replication incubated for 3 days by fluorescence microscopy. It is filed as functional, organism-based.
The subject of the next series is HeLa S3. Put plainly: Antiproliferative activity against human HeLaS3 cells after 72 hrs by XTT assay. It counts as functional, cell-based. As to conditions: HeLa S3, 72 h.
Series [5] can be described thus: Antiproliferative activity against human CEM-DNR-bulk cells after 3 days by MTS assay. As to conditions: 72 h.
For a further series, the system named is A549. Kind of series: Antiproliferative activity against human A549 cells after 3 days by MTS assay. It is filed as functional, cell-based. As to conditions: A549, 72 h.
The subject of another series is K562. Kind of series: Antiproliferative activity against human K562 cells after 3 days by MTS assay. It counts as functional, cell-based. As to conditions: K562, 72 h.
The test system of series [6] is HCT-116. Kind of series: Antiproliferative activity against human HCT116 cells after 3 days by MTS assay. It counts as functional, cell-based. As to conditions: HCT-116, 72 h.
The test system of series [7] is Hepatitis C virus. Put plainly: Antiviral activity against Hepatitis C virus genotype 2a infected in human Huh-luc replicon cells after 3 days by luciferase assay. It is filed as functional, organism-based, Hepacivirus hominis. As to conditions: subtype 2a, 72 h.
A further series concerns Human alphaherpesvirus 1. Kind of series: Antiviral activity against human herpesvirus 1 HF infected in African green monkey Vero cells assessed as inhibited virus-induced cytopathic effect incubated for 3 days by XTT assay. It is filed as functional, organism-based.
For series [8], the system named is HCT-116. Put plainly: Antiproliferative activity against p53 gene knocked out human HCT116 cells after 3 days by MTS assay. It is filed as functional, cell-based. As to conditions: HCT-116, 72 h.
Another series deals with Coxsackievirus B3. Put plainly: Antiviral activity against Human coxsackie B3 Nancy infected in human HeLa cells assessed as inhibited virus-induced cytopathic effect incubated for 2 days by XTT assay. It is filed as functional, organism-based.
The nature of series [9]: Cytotoxicity against human Hep2 cells assessed as reduction in cell viability after 3 days by CellTiter-Glo assay. It is filed as cell-based. As to conditions: HEp-2 cells.

Calls of active or inactive are those of the source. No cut-off for these calls is given here.

Consider `Cn1ccc2c1c1c(Cl)ncnc1n2[C@@H]1O[C@H](CO)[C@@H](O)[C@H]1O`, for which the IC50 is 50 µM in the series on MRC5; 0.06 µM in the series on HL-60; 0.16 µM in the series with HepG2; 50 µM in series [1]; 1.2 µM in the series with BJ; over 10 µM on Adenosine kinase [3]. Moreover, the IC50 with U2OS came out at 0.62 µM; in the series on CCRF-CEM it was 0.06 µM; in the series on HeLa S3 it was 0.57 µM; in series [5], 50 µM; in the series on A549, 2.99 µM; with K562, 0.18 µM. The IC50 with HCT-116 [6] came to 0.17 µM; with HCT-116 [8], 0.15 µM. Moreover, the result in the series with Human orthopneumovirus, in the series on Influenza A virus, with dengue virus type 2, in the series on Human alphaherpesvirus 1 and in the series on Coxsackievirus B3 was inactive. Besides, the Activity on Adenosine kinase [2] amounted to 77%. In addition, the EC50 stood at 0.37 µM in the series on Hepatitis C virus [4] and 0.06 µM in the series with Hepatitis C virus [7]. In addition, the 50% cytotoxic concentration (CC50) at 72 h in series [9] is over 44.4 µM.

On to `Cn1ccc2c3c(-c4ccco4)ncnc3n([C@@H]3O[C@H](CO)[C@@H](O)[C@H]3O)c21`, for which the IC50 in the series with MRC5 was 5.89 µM; with HL-60, 3 µM; with HepG2 it was over 50 µM; in series [1] it was 2.4 µM; in the series on BJ, 5.36 µM; on Adenosine kinase [3], 3.58 µM. The IC50 in the series with U2OS was found to be 3.49 µM; in the series with CCRF-CEM it was 1.36 µM; with HeLa S3 it was 2.97 µM; in series [5], 2.17 µM; with A549, 5.73 µM; in the series on K562, 4.03 µM. In addition, the IC50 in the series with HCT-116 [6] turned out to be 3.82 µM; in the series on HCT-116 [8], 4.01 µM. Further, the outcome in the series on Human orthopneumovirus, with Influenza A virus, with dengue virus type 2, in the series on Human alphaherpesvirus 1 and in the series with Coxsackievirus B3 was inactive. Moreover, the Activity on Adenosine kinase [2] came out at 0%. For the same molecule, the EC50 with Hepatitis C virus [4] stood at 0.34 µM; in the series on Hepatitis C virus [7] it was 0.77 µM. Moreover, in series [9], the half-maximal cytotoxic concentration (CC50) at 72 h lay within 2.63 to 16.4 µM.

`CN(C)c1ncnc2c1c1ccn(C)c1n2[C@@H]1O[C@H](CO)[C@@H](O)[C@H]1O`: the IC50 in the series with MRC5 is over 50 µM; with HL-60, over 50 µM; in the series with HepG2, over 50 µM; in series [1] it was over 50 µM; with BJ, over 50 µM; on Adenosine kinase [3], over 10 µM. Further, the IC50 (in the series on U2OS; with CCRF-CEM; in the series with HeLa S3; in series [5]; in the series on A549; with K562) was over 50 µM throughout. Besides, the half-inhibitory concentration (IC50) with HCT-116 [6] and in the series on HCT-116 [8] was over 50 µM each time. Further, the outcome with Human orthopneumovirus, in the series with Influenza A virus, in the series on dengue virus type 2, with Human alphaherpesvirus 1 and in the series on Coxsackievirus B3 was inactive. The Activity on Adenosine kinase [2] was 0%. Besides, the 50% effective concentration (EC50) in the series with Hepatitis C virus [4] and in the series on Hepatitis C virus [7] was over 44.4 µM each time. Also, the cytotoxic concentration (CC50) at 72 h in [9] is over 44.4 µM.

`Cn1ccc2c3c(Cl)ncnc3n([C@@H]3O[C@H](CO)[C@@H](O)[C@H]3O)c21`: the 50% inhibitory concentration (IC50) is over 50 µM in the series with MRC5; over 50 µM in the series on HL-60; over 50 µM with HepG2; over 50 µM in series [1]; over 50 µM with BJ; over 10 µM at Adenosine kinase [3]. Further, the IC50 (in the series with U2OS; with CCRF-CEM; with HeLa S3; in series [5]; with A549; in the series with K562) was over 50 µM each time. Also, the IC50 in the series with HCT-116 [6] and with HCT-116 [8] was over 50 µM in each case. Moreover, the result in the series on Human orthopneumovirus, with Influenza A virus, in the series on dengue virus type 2, in the series with Human alphaherpesvirus 1 and with Coxsackievirus B3 was inactive. Also, the Activity on Adenosine kinase [2] stood at 0%. The 50% effective concentration (EC50) is 36.4 µM in the series on Hepatitis C virus [4] and over 44.4 µM in the series on Hepatitis C virus [7]. Moreover, the cytotoxic concentration (CC50) at 72 h in series [9] was over 44.4 µM.

As for `Nc1ncnc2c1c1occc1n2[C@@H]1O[C@H](CO)[C@@H](O)[C@H]1O`, the IC50 with MRC5 is over 50 µM; in the series on HL-60, 0.51 µM; in the series on HepG2 it was 4.51 µM; in series [1], 50 µM; with BJ, over 50 µM; at Adenosine kinase [3], over 10 µM. Moreover, the IC50 was 7.09 µM with U2OS; over 50 µM in the series with CCRF-CEM; 1.71 µM in the series on HeLa S3; over 50 µM in [5]; over 50 µM in the series on A549; 6.04 µM in the series on K562. The 50% inhibitory concentration (IC50) with HCT-116 [6] was 48.4 µM; in the series with HCT-116 [8], over 50 µM. For the same molecule, the result in the series with Human orthopneumovirus, with Influenza A virus, in the series on dengue virus type 2, with Human alphaherpesvirus 1 and with Coxsackievirus B3 was inactive. The Activity at Adenosine kinase [2] came out at 75%. Also, the concentration for a half-maximal effect (EC50) in the series with Hepatitis C virus [4] is 0.3 µM; in the series with Hepatitis C virus [7] it was 0.33 µM. The CC50 at 72 h in series [9] was over 44.4 µM.

`Cc1ncnc2c1c1ccn(C)c1n2[C@@H]1O[C@H](CO)[C@@H](O)[C@H]1O`: the concentration for half-maximal inhibition (IC50) in the series on MRC5 is over 50 µM; in the series with HL-60, over 50 µM; with HepG2, over 50 µM; in series [1], over 50 µM; in the series with BJ it was over 50 µM; at Adenosine kinase [3] it was over 10 µM. The half-inhibitory concentration (IC50) (in the series on U2OS; with CCRF-CEM; in the series on HeLa S3; in [5]; in the series with A549; in the series on K562) was over 50 µM throughout. Besides, the half-maximal inhibitory concentration (IC50) in the series on HCT-116 [6] and in the series on HCT-116 [8] was over 50 µM in each case. Also, the outcome with Human orthopneumovirus, in the series on Influenza A virus, with dengue virus type 2, in the series with Human alphaherpesvirus 1 and in the series on Coxsackievirus B3 was inactive. At Adenosine kinase [2], the Activity was 0%. Further, the EC50 in the series with Hepatitis C virus [4] and in the series with Hepatitis C virus [7] was over 44.4 µM in each case. Also, the cytotoxic concentration (CC50) at 72 h in [9] was over 44.4 µM.

On to `CSc1ncnc2c1c1ccn(C)c1n2[C@@H]1O[C@H](CO)[C@@H](O)[C@H]1O`, for which the IC50 in the series with MRC5 was over 50 µM; with HL-60, over 50 µM; in the series on HepG2 it was over 50 µM; in [1], 30 µM; with BJ, over 50 µM; at Adenosine kinase [3], over 10 µM. Moreover, the IC50 in the series with U2OS is 27.4 µM; in the series on CCRF-CEM, 25.5 µM; in the series on HeLa S3 it was over 50 µM; in series [5], 28.2 µM; with A549, over 50 µM; in the series with K562 it was 18 µM. The IC50 in the series with HCT-116 [6] is 35.9 µM; with HCT-116 [8] it was over 50 µM. In addition, the outcome in the series with Human orthopneumovirus, in the series on Influenza A virus, in the series on dengue virus type 2, with Human alphaherpesvirus 1 and in the series on Coxsackievirus B3 was inactive. Moreover, on Adenosine kinase [2], the Activity was found to be 0%. Besides, the concentration for a half-maximal effect (EC50) in the series on Hepatitis C virus [4] was 5.98 µM; in the series with Hepatitis C virus [7], 17 µM. In [9], the CC50 at 72 h lay in the range of 36.8 to 44 µM.

By IC50 is commonly meant the point on the concentration scale where inhibition reaches its midpoint. By EC50 is commonly meant the midpoint of the concentration-response curve. Broadly, the CC50 is the concentration at which the toxic effect on the cells reaches its halfway point.
